# Measurements of several laboratories.
SMILES,target or system,assay,system,setting,endpoint,result
CC[C@H](C)[C@H](N)C(=O)OC[C@H]1O[C@@](C#N)(c2ccc3c(N)ncnn23)[C@H](O)[C@@H]1O,HEp-2,"cell growth or viability, CCK-8",,5 days,CC50,> 100 µM
O=C(Nc1ccc(S(=O)(=O)O)c2ccccc12)c1ccc(=O)oc1,TZM-bl,"cell growth or viability, resazurin",,,CC50,> 12.5 µM
COc1ccc2c(c1)CN(C(=O)CCN1CCC(Cc3ccccc3)CC1)CC[S@@+]2[O-],,,"male human, plasma","intravenous, 0.05 mg/kg, healthy volunteers",clearance,203 mL/min
CC(C)C(=O)OC[C@H]1O[C@@H](n2ccc(NO)nc2=O)[C@H](O)[C@@H]1O,HEp-2,"cell growth or viability, CCK-8",,5 days,CC50,50.1 µM
CCONC(=O)N1CCC[C@H](C(=O)NCc2nc(-c3ccccc3)cs2)C1,,metabolic stability,"human, liver microsomes",0.5 µM,microsomal CLint,10 µL/min/mg
Cc1ncsc1-c1ccc(CNC(=O)[C@@H]2C[C@@H](O)CN2C(=O)[C@@H](NC(=O)COCCOCCn2cc(COc3ccc(-c4nc5cc(-c6ccccc6)ccn5c4Nc4ccc(C(=O)O)cc4)cc3)nn2)C(C)(C)C)cc1,MCF7,cell growth or viability,,72 h,CC50,74 µM
Nc1ccn([C@@H]2O[C@H](CO)[C@@H](O)C2(F)F)c(=O)n1,MCF7,"cell growth or viability, MTT",,"10 µg/mL, 24 h",viability,20.7%
COCC(=O)N1CCC[C@H](C(=O)NCc2nc(-c3ccc(C#N)cc3)cs2)C1,,metabolic stability,"human, liver microsomes",0.5 µM,microsomal CLint,10 µL/min/mg
CC(C)C(=O)OC[C@H]1O[C@@](C#N)(c2ccc3c(N)ncnn23)[C@H](O)[C@@H]1O,HEp-2,"cell growth or viability, CCK-8",,5 days,CC50,81.6 µM
COCC(=O)N1CCC[C@H](C(=O)NCc2nc(-c3cncnc3)cs2)C1,,metabolic stability,"human, liver microsomes",0.5 µM,microsomal CLint,< 7 µL/min/mg
NC/C(=C\F)COc1cccc(Cn2c(=S)[nH]c(=O)c3[nH]cnc32)c1,"Solute carrier organic anion transporter family member 1B3 (SLCO1B3, Homo sapiens, UniProt Q9NPD5)","transporter uptake, inhibitor",,30 µM,inhibition,< 50%
NCCOCC(=O)N1CCC[C@H](C(=O)NCc2nc(-c3ccc(C(F)(F)F)cc3)cs2)C1,,metabolic stability,"male Sprague-Dawley rat, liver microsomes",0.5 µM,microsomal CLint,< 3 µL/min/mg
N#C[C@@]1(c2ccc3c(N)ncnn23)O[C@H](COC(=O)C2CCCCC2)[C@@H](O)[C@H]1O,HEp-2,"cell growth or viability, CCK-8",,5 days,CC50,44.7 µM
